How the values were obtained:
Type in all cases: functional
[1] = species: Mus musculus; test: Effect on antagonism of nicotine-induced tonic-extensor convulsions (TE) in Carworth farms male albino mice.
Method in brief: (§1)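 Male albino CF-1 mice (18–22 g). Compounds were dissolved or suspended in 0.25% aqueous methylcellulose and given ip to groups of four or six mice per dose, at multiple dose levels spaced 0.3 log apart. ED50 values were calculated by the Spearman–Karber method.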

[2] = species: Mus musculus; test: Effect on loss of traction (Tr) in Carworth farms male albino mice; method in brief: as §1
[3] = species: Mus musculus; test: Effect on antagonism of nicotine-induced death (D) in Carworth farms male albino mice; method in brief: as §1
[4] = species: Mus musculus; test: Effect on antagonism of nicotine-induced tonic-extensor convulsions (TE) in Carworth farms male albino mice; method in brief: as §1
[5] = species: Mus musculus; test: Effect on prolongation of hypoxic survival time (HS) in Carworth farms male albino mice; method in brief: as §1
[6] = species: Mus musculus; test: Effect on pentylenetetrazole-induced clonic convulsions (P) in Carworth farms male albino mice; method in brief: as §1
[7] = species: Mus musculus; test: Effect on potentiation of gamma-butyrolactone-induced sleep (gamma-B) in Carworth farms male albino mice; method in brief: as §1
[8] = species: Mus musculus; test: Effect on bicuculline-induced tonic-extensor convulsions (B) in Carworth farms male albino mice; method in brief: as §1
[9] = species: Mus musculus; test: Effect on bicuculline-induced tonic-extensor convulsions (B) in Carworth farms male albino mice.
Method in brief: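 CF-1 male albino mice, 18–22 g. Unless otherwise indicated, compounds were dissolved or suspended in 0.25% aqueous methylcellulose and given ip to groups of 4 or 6 mice per dose. Several dose levels were spaced at 0.3 log intervals. ED50 was calculated by the Spearman–Karber method.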

SMILES | ED50 [1] | ED50 [2] | ED50 [3] | ED50 [4] | ED50 [5] | ED50 [6] | ED50 [7] | ED50 [8] | ED50 [9]
Cc1nnc2n1-c1ccc(Cl)cc1CN=C2N1CCCCC1 | > 100 mg/kg | > 100 mg/kg | – | – | – | – | – | – | –
Cc1nnc2n1-c1ccc(Cl)cc1C(N1CCCC1)=NC2 | – | > 100 mg/kg | 18 mg/kg | 18 mg/kg | > 50 mg/kg | > 50 mg/kg | 7.4 mg/kg | > 50 mg/kg | –
Cc1nnc2n1-c1ccc(Cl)cc1C(N1CCCCCC1)=NC2 | – | > 100 mg/kg | > 100 mg/kg | > 100 mg/kg | – | – | – | – | –
Cc1nnc2n1-c1ccc(Cl)cc1C(N1CCN(C)CC1)=NC2 | – | > 100 mg/kg | > 100 mg/kg | > 100 mg/kg | – | – | – | – | –
Cc1nnc2n1-c1ccc(Cl)cc1C(N1CCN(c3ccccc3)CC1)=NC2 | – | > 100 mg/kg | > 100 mg/kg | > 100 mg/kg | – | – | – | – | –
Cc1nnc2n1-c1ccc(Cl)cc1CN=C2N1CCCC1 | – | > 6 mg/kg | – | > 6 mg/kg | – | – | > 6 mg/kg | – | > 6 mg/kg
CCCCCCNC1=NCc2nnc(C)n2-c2ccc(Cl)cc21 | – | > 100 mg/kg | > 100 mg/kg | > 100 mg/kg | – | – | – | – | –
Cc1nnc2n1-c1ccc(Cl)cc1C(N1CCCCC1)=NC2 | – | 0.3 mg/kg | 0.4 mg/kg | 0.4 mg/kg | 0.3 mg/kg | 1.1 mg/kg | 0.9 mg/kg | 0.7 mg/kg | –
Cc1nnc2n1-c1ccc(Cl)cc1CN=C2N1CCOCC1 | – | > 100 mg/kg | – | > 100 mg/kg | – | 40 mg/kg | > 50 mg/kg | > 50 mg/kg | –
Cc1nnc2n1-c1ccc(Cl)cc1CN=C2N1CCN(C)CC1 | – | > 100 mg/kg | – | > 100 mg/kg | 40 mg/kg | > 50 mg/kg | 40 mg/kg | > 50 mg/kg | –
Cc1nnc2n1-c1ccc(Cl)cc1C(N1CCOCC1)=NC2 | – | > 100 mg/kg | 71 mg/kg | 80 mg/kg | – | – | – | – | –
Cc1nnc2n1-c1ccc(Cl)cc1CN=C2N1CCCCCC1 | – | > 100 mg/kg | – | > 100 mg/kg | – | – | – | – | –
Cc1nnc2n1-c1ccc(Cl)cc1C(N1CCN(CCO)CC1)=NC2 | – | > 100 mg/kg | > 100 mg/kg | > 100 mg/kg | – | – | – | – | –
Cc1nnc2n1-c1ccc(Cl)cc1C(c1ccccc1)=NC2 [ALPRAZOLAM] | – | 0.6 mg/kg | 0.02 mg/kg | 0.02 mg/kg | 0.2 mg/kg | 0.1 mg/kg | 0.08 mg/kg | 0.2 mg/kg | –
CN1C(=O)CN=C(c2ccccc2)c2cc(Cl)ccc21 [DIAZEPAM] | – | 7 mg/kg | 0.28 mg/kg | 0.28 mg/kg | 0.2 mg/kg | 0.1 mg/kg | 0.035 mg/kg | 2.6 mg/kg | –
